Data as given in ChEMBL document CHEMBL1773010, “Cytotoxic and apoptosis-inducing activities of limonoids from the seeds of Azadirachta indica (neem)” (J Nat Prod, 2011).
The source made the active and inactive calls. No cut-off for these calls is given here.

How the values were obtained:
[1] = system: HL-60; test: Induction of apoptosis in human HL60 cells assessed as late apoptotic cells at 30 uM after 24 hrs using annexin-V FITC and PI staining by flow cytometry; type: functional
Procedure, shortened: (§1)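 HL60 cells (1 × 10^5) exposed to 30 μM final compound for 8 or 24 h. Cells were washed in annexin-binding buffer, stained with annexin V-FITC and PI for 10 min, and analyzed by flow cytometry (FL1 and FL2). Quadrants: early apoptotic annexin+/PI−, late apoptotic double positive, necrotic annexin−/PI+. Values are means of three experiments.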

[2] = system: HL-60; test: Induction of apoptosis in human HL60 cells assessed as decrease in procaspase-8 level at 30 uM after 24 hrs by Western blot analysis; type: functional, cell-based
Procedure, shortened: (§2)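 HL60 cells (4 × 10^5) exposed to 30 μM final compound for 8 and 24 h, then lysed. Total protein was run on 15% SDS-PAGE and transferred to PVDF. Membranes were probed overnight at 4 °C with antibodies to caspase-3, cleaved caspase-3, caspase-8 and caspase-9, with β-actin as loading control.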

[3] = system: HL-60; test: Induction of apoptosis in human HL60 cells assessed as early apoptotic cells at 30 uM after 8 hrs using annexin-V FITC and PI staining by flow cytometry; type: functional; procedure, shortened: as §1
[4] = Cytotoxicity against human RPMI 1788 cells assessed as cell viability after 48 hrs by MTT assay; type: cell-based; settings: RPMI-1788, 48 h
Procedure, shortened: (§3)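 Cells seeded at 3 × 10^3 per well and exposed to compounds from 1 × 10^-4 to 1 × 10^-6 M for 48 h. MTT was then added for 3 h, formazan dissolved in 0.04 M HCl in 2-propanol, and absorbance read at 570 nm against 630 nm. IC50 is the concentration giving 50% growth inhibition, from triplicate assays.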

[5] = Cytotoxicity against human AZ-521 cells assessed as cell viability after 48 hrs by MTT assay; type: functional, cell-based; settings: AZ-521, 48 h; procedure, shortened: as §3
[6] = system: HL-60; test: Induction of apoptosis in human HL60 cells assessed as increase in cleaved caspase-3 level at 30 uM after 24 hrs by Western blot analysis; type: functional, cell-based; procedure, shortened: as §2
[7] = system: SK-BR-3; test: Cytotoxicity against human SK-BR-3 cells assessed as cell viability after 48 hrs by MTT assay; type: functional, cell-based; settings: SK-BR-3, 48 h; procedure, shortened: as §3
[8] = system: HL-60; test: Induction of apoptosis in human HL60 cells assessed as late apoptotic cells at 30 uM after 8 hrs using annexin-V FITC and PI staining by flow cytometry; type: functional; procedure, shortened: as §1
[9] = system: HL-60; test: Induction of apoptosis in human HL60 cells assessed as early apoptotic cells at 30 uM after 24 hrs using annexin-V FITC and PI staining by flow cytometry; type: functional; procedure, shortened: as §1
[10] = system: HL-60; test: Selectivity index, ratio of IC50 for human RPMI 1788 cells to IC50 for human HL60 cells; type: functional
[11] = system: HL-60; test: Induction of apoptosis in human HL60 cells assessed as non-viable cells at 30 uM after 24 hrs using annexin-V FITC and PI staining by flow cytometry; type: functional; procedure, shortened: as §1
[12] = system: HL-60; test: Cytotoxicity against human HL60 cells assessed as cell viability after 48 hrs by MTT assay; type: functional, cell-based; settings: HL-60, 48 h; procedure, shortened: as §3
[13] = Cytotoxicity against human CRL1579 cells assessed as cell viability after 48 hrs by MTT assay; type: functional, cell-based; procedure, shortened: as §3
[14] = system: HL-60; test: Induction of apoptosis in human HL60 cells assessed as decrease in procaspase-9 level at 30 uM after 24 hrs by Western blot analysis; type: functional, cell-based; procedure, shortened: as §2
[15] = system: HL-60; test: Induction of apoptosis in human HL60 cells assessed as increase in cleaved caspase-9 level at 30 uM after 24 hrs by Western blot analysis; type: functional, cell-based; procedure, shortened: as §2
[16] = system: HL-60; test: Induction of apoptosis in human HL60 cells assessed as non-viable cells at 30 uM after 8 hrs using annexin-V FITC and PI staining by flow cytometry; type: functional; procedure, shortened: as §1
[17] = system: HL-60; test: Induction of apoptosis in human HL60 cells assessed as viable cells at 30 uM after 24 hrs using annexin-V FITC and PI staining by flow cytometry; type: functional; settings: HL-60, 24 h, read-out: Activity; procedure, shortened: as §1
[18] = system: HL-60; test: Induction of apoptosis in human HL60 cells assessed as viable cells at 30 uM after 8 hrs using annexin-V FITC and PI staining by flow cytometry; type: functional; settings: HL-60, 8 h, read-out: Activity; procedure, shortened: as §1
[19] = system: HL-60; test: Induction of apoptosis in human HL60 cells assessed as decrease in procaspase-3 level at 30 uM after 24 hrs by Western blot analysis; type: functional, cell-based; procedure, shortened: as §2
[20] = system: A549; test: Cytotoxicity against human A549 cells assessed as cell viability after 48 hrs by MTT assay; type: functional, cell-based; settings: A549, 48 h; procedure, shortened: as §3
[21] = system: HL-60; test: Induction of apoptosis in human HL60 cells assessed as increase in cleaved caspase-8 level at 30 uM after 24 hrs by Western blot analysis; type: functional, cell-based; procedure, shortened: as §2

Compound | Activity [1] | Activity [2] | Activity [3] | IC50 [4] | IC50 [5] | Activity [6] | IC50 [7] | Activity [8] | Activity [9] | Ratio IC50 [10] | Activity [11] | IC50 [12] | IC50 [13] | Activity [14] | Activity [15] | Activity [16] | viability at 30 µM [17] | viability at 30 µM [18] | Activity [19] | IC50 [20] | also measured
COC(=O)C[C@H]1[C@]2(C)C3=C(C)[C@H](c4ccoc4)C[C@H]3O[C@@H]2[C@@H]2OC[C@]3(C)C=CC(=O)[C@@]1(C)[C@@H]23 | 28.1% | Active | 10.9% | 2.7 µM | 2.4 µM | Active | 1.7 µM | 11.8% | 18.7% | 1 | 3.4% | 2.7 µM | 14.2 µM | Active | Active | 3.5% | 49.8% | 73.7% | Active | 9.3 µM | Activity [21]: Active
CC1(C)C(=O)C=C[C@]2(C)[C@H]3CC[C@@]4(C)[C@H](c5ccoc5)C(=O)[C@H]5O[C@]54[C@]3(C)[C@H](OC(=O)c3ccccc3)C[C@@H]12 | 15.5% | Active | 38.7% | 16.1 µM | 8.4 µM | Active | > 20 µM | 3% | 51.8% | 5.19 | 4.5% | 3.1 µM | > 20 µM | Active | Active | 1.4% | 28.2% | 56.9% | Active | > 20 µM | Activity [21]: Active
CC1(C)C(=O)C=C[C@]2(C)[C@H]3CC[C@@]4(C)[C@H](c5ccoc5)OC(=O)[C@H]5O[C@]54[C@]3(C)[C@H](OC(=O)c3ccccc3)C[C@@H]12 | 45.7% | Active | 10.5% | 2 µM | > 20 µM | Active | > 20 µM | 0.7% | 41.4% | 0.69 | 3% | 2.9 µM | > 20 µM | Active | Active | 0.7% | 9.9% | 88.1% | Active | > 20 µM | Activity [21]: Active
C/C=C(/C)C(=O)O[C@H]1C[C@@H](O)[C@@]2(C)CO[C@H]3[C@H]4O[C@@H]5C[C@@H](c6ccoc6)C(C)=C5[C@@]4(C)[C@H](CC(=O)OC)[C@]1(C)[C@@H]32 | – | – | – | – | > 20 µM | – | > 20 µM | – | – | – | – | > 20 µM | > 20 µM | – | – | – | – | – | – | > 20 µM | –
CCC(C)C(=O)O[C@H]1C[C@@H](OC(C)=O)[C@@]2(C(=O)OC)CO[C@H]3[C@@H](O)[C@@](C)([C@]45O[C@@]4(C)C4CC5O[C@@H]5C[C@@H](OC)C[C@]45O)[C@@H]4[C@@H](C(=O)OC)OC[C@@]14[C@@H]32 (stereo partly drawn) | – | – | – | – | > 20 µM | – | > 20 µM | – | – | – | – | > 20 µM | > 20 µM | – | – | – | – | – | – | > 20 µM | –
